Results from ChEMBL document CHEMBL4422659, “Discovery of novel 4-phenyl-2-(pyrrolidinyl)nicotinamide derivatives as potent Nav1.1 activators” (Bioorg Med Chem Lett, 2019).

Experiments:
[1] = target: Sodium channel protein type 1 subunit alpha (Homo sapiens) (UniProt P35498); experiment: Activation of human Nav1.1 expressed in T-Rex-CHO cells assessed as change in decay time constant of channel currents at 3 uM at holding potential of -120 mV by automated patch-clamp electrophysiology assay relative to control; type: cell-based
Procedure, shortened: (§1)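 Human Nav1.1 stably expressed in CHO cells; inactivation current decay time constant (tau) measured on IonWorks automated patch platform; tau given as % of control; mean of N=5 unless noted, standard deviation reported.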

[2] = target: Sodium channel protein type 1 subunit alpha (Homo sapiens) (UniProt P35498); experiment: Activation of human Nav1.1 expressed in T-Rex-CHO cells assessed as change in decay time constant of channel currents at 10 uM at holding potential of -120 mV by automated patch-clamp electrophysiology assay relative to control; type: cell-based; procedure, shortened: as §1
[3] = target: Sodium channel protein type 1 subunit alpha (Homo sapiens) (UniProt P35498); experiment: Activation of human Nav1.1 expressed in T-Rex-CHO cells assessed as change in decay time constant of channel currents at 1 uM at holding potential of -120 mV by automated patch-clamp electrophysiology assay relative to control; type: cell-based; procedure, shortened: as §1
[4] = target: Sodium channel protein type 1 subunit alpha (Homo sapiens) (UniProt P35498); experiment: Activation of human Nav1.1 expressed in T-Rex-CHO cells assessed as change in decay time constant of channel currents at 30 uM at holding potential of -120 mV by automated patch-clamp electrophysiology assay relative to control; type: cell-based; procedure, shortened: as §1
[5] = target: Sodium channel protein type 1 subunit alpha (Homo sapiens) (UniProt P35498); experiment: Activation of human Nav1.1 expressed in T-Rex-CHO cells assessed as change in decay time constant of channel currents at 1 uM by Q-patch assay relative to control; type: cell-based
Procedure, shortened: (§2)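 Human Nav1.1 in CHO cells, Q-patch automated patch clamp; current decay time constant (tau) and top current ratio expressed as % of control; mean of N=4 unless noted, standard deviation reported.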

[6] = target: Sodium channel protein type 1 subunit alpha (Homo sapiens) (UniProt P35498); experiment: Activation of human Nav1.1 expressed in T-Rex-CHO cells assessed as change in decay time constant of channel currents at 3 uM by Q-patch assay relative to control; type: cell-based; procedure, shortened: as §2
[7] = target: Sodium channel protein type 1 subunit alpha (Homo sapiens) (UniProt P35498); experiment: Activation of human Nav1.1 expressed in T-Rex-CHO cells assessed as change in decay time constant of channel currents at 10 uM by Q-patch assay relative to control; type: cell-based; procedure, shortened: as §2
[8] = 1-octanol/water partition co-efficient, log D of the compound at pH 7.4 by chromatographic analysis; type: physicochemical
[9] = Aqueous solubility of compound at pH 6.8 by UV absorbance method; type: physicochemical; settings: buffer
Procedure, shortened: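 Solubility determined at pH 6.8.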

[10] = target: Sodium channel protein type 1 subunit alpha (Homo sapiens) (UniProt P35498); experiment: Activation of human Nav1.1 expressed in T-Rex-CHO cells assessed as change in top peak current at 1 uM by Q-patch assay relative to control; type: cell-based; procedure, shortened: as §2
[11] = target: Sodium channel protein type 1 subunit alpha (Homo sapiens) (UniProt P35498); experiment: Activation of human Nav1.1 expressed in T-Rex-CHO cells assessed as change in top peak current at 3 uM by Q-patch assay relative to control; type: cell-based; procedure, shortened: as §2
[12] = target: Sodium channel protein type 1 subunit alpha (Homo sapiens) (UniProt P35498); experiment: Activation of human Nav1.1 expressed in T-Rex-CHO cells assessed as change in top peak current at 10 uM by Q-patch assay relative to control; type: cell-based; procedure, shortened: as §2
[13] = target: Sodium channel protein type 1 subunit alpha (Homo sapiens) (UniProt P35498); experiment: Activation of human Nav1.1 expressed in T-Rex-CHO cells assessed as change in decay time constant of channel currents at 0.3 uM by Q-patch assay relative to control; type: cell-based; procedure, shortened: as §2
[14] = target: Sodium channel protein type 1 subunit alpha (Homo sapiens) (UniProt P35498); experiment: Activation of human Nav1.1 expressed in T-Rex-CHO cells assessed as change in decay time constant of channel currents at 0.3 uM at holding potential of -120 mV by automated patch-clamp electrophysiology assay relative to control; type: cell-based; procedure, shortened: as §1

SMILES | Activity [1] | Activity [2] | Activity [3] | Activity [5] | also measured
CC(C)c1ccc(NC(=O)c2c(-c3ccc(Cl)cc3)ccnc2N2CCOCC2)cn1 | 374% | 767% | – | – | –
CC(C)c1ccc(NC(=O)c2c(-c3ccc(Cl)cc3)cncc2N2CCOCC2)cn1 | 313% | 699% | – | – | –
CC(C)c1ccc(NC(=O)c2c(N3CCOCC3)ccnc2-c2ccc(Cl)cc2)cn1 | 97% | 107% | – | – | –
CC(C)c1ccc(NC(=O)c2c(-c3ccc(Cl)cc3)cccc2N2CCOCC2)cn1 | 99% | 110% | – | – | –
CC(C)c1ccc(NC(=O)c2c(-c3ccn(C)n3)ncnc2N2CC[C@H](F)C2)cn1 | 87% | – | 80% | – | –
CC(C)c1ccc(NC(=O)c2c(-c3ccc(Cl)cc3)ncnc2N2CCOCC2)cn1 | 258% | 370% | – | 198% | Activity [4]: 555%; Activity [6]: 731%; Activity [7]: 774%; chromatographic logD [8]: 2.97; solubility [9]: > 100 µg/mL; Activity [10]: 113%; Activity [11]: 115%; Activity [12]: 131%
CC(C)c1ccc(NC(=O)c2c(-c3ccoc3)ncnc2N2CC[C@H](F)C2)cn1 | 115% | – | 80% | – | –
CC(C)c1ccc(NC(=O)c2c(-c3ccccc3F)ncnc2N2CC[C@H](F)C2)cn1 | 391% | – | 135% | 1400% | Activity [13]: 711%
CC(C)c1ccc(NC(=O)c2c(-c3ccccc3)ncnc2N2CC[C@H](F)C2)cn1 | 302% | – | 102% | 332% | Activity [13]: 255%
CC(C)c1ccc(NC(=O)c2c(-c3cc(F)ccc3F)cncc2N2CC[C@H](F)C2)cn1 | – | – | 124% | – | Activity [14]: 92%
CC(C)c1ccc(NC(=O)c2c(-c3cc(F)cc(F)c3F)ncnc2N2CC[C@H](F)C2)cn1 | 298% | – | 114% | – | –
CC(C)c1ccc(NC(=O)c2c(-c3ccc(Cl)cc3)ncnc2N2CC[C@H](F)C2)cn1 | 257% | 342% | 107% | 682% | Activity [13]: 170%
